Data published in ChEMBL document CHEMBL1148707, “Inhibition of the bacterial heme oxygenases from Pseudomonas aeruginosa and Neisseria meningitidis: novel antimicrobial targets” (J Med Chem, 2007).
Calls of active or inactive are those of the source. The calls are words filed in the database; no cut-off is given here.

Legend:
[1] = Binding affinity to Neisseria meningitidis heme oxygenase
Procedure, shortened: (§1)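 Fluorescence titration of purified apoprotein (1 µM; residual biliverdin removed by chromatofocusing) in 20 mM Tris-HCl pH 7.5. Compound added at 0.05-500 µM from DMSO stock. Mean of three experiments.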

[2] = tested on: Neisseria meningitidis; test: Inhibition of Neisseria meningitidis heme oxygenase-mediated biliveridin production in Escherichia coli BL21 at 1500 uM
Procedure, shortened: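 E. coli BL21(DE3) with leaky nm-HO expression grown overnight (16 h) in LB with 100 µg/mL ampicillin, with or without 1500 µM compound, no iron restriction. Cells lysed with 50 µM β/δ-biliverdin added as internal standard. Biliverdin extracted into chloroform, converted to dimethyl esters, analysed by HPLC. α-Biliverdin peak integrated against the standard.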

[3] = tested on: Pseudomonas aeruginosa; test: Growth inhibition of Pseudomonas aeruginosa MPA01 at <250 uM; type: functional, organism-based
Procedure, shortened: (§2)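 MPA01 grown 8 h at 37 °C, then diluted to OD600 0.05 in iron-restricted succinate minimal medium pH 7.0 with heme as iron source. Compound added from DMSO at 10-1500 µM. Incubated 10 h at 37 °C with aeration in 96-well format, then OD600 read.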

[4] = tested on: Pseudomonas aeruginosa; test: Growth inhibition of Pseudomonas aeruginosa MPA01 at >250 uM; type: functional, organism-based; procedure, shortened: as §2
[5] = tested on: Pseudomonas aeruginosa; test: Growth inhibition of Pseudomonas aeruginosa MPA01 in presence of haemoglobin; type: functional; parameters: scale not given: the % may be the effect or the level left
Procedure, shortened: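 MPA01 diluted to OD600 0.05 in succinate minimal medium pH 7.0 with 25 µM hemoglobin as sole iron source, with or without compound (DMSO). 10 h endpoint OD600 at 0-1500 µM, or hourly OD600 over 12 h at 500 µM, 37 °C with aeration. Compared with 40 µM Fe(III) pyoverdine cultures. Mean of three experiments.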

[6] = biological target: T1, Heme oxygenase (Pseudomonas aeruginosa, UniProt O69002); test: Binding affinity to Pseudomonas aeruginosa heme oxygenase; procedure, shortened: as §1
T1 sequence (O69002 whole entry): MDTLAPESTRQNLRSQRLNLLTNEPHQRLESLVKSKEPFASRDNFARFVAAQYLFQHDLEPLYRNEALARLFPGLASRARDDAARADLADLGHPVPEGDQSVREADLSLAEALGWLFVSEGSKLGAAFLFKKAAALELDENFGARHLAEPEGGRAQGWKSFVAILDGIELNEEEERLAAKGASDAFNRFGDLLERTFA

SMILES	Kd [1]	Activity [2]	Activity [3]	Activity [4]	Activity [5]	Kd [6]
CN(C)c1ccc(/C=N/NC(=N)N)cc1	22.9 µM	Active	inactive	–	–	–
N=C(N/N=C\c1cccnc1)N/N=C\c1cccnc1	12.2 µM	Active	inactive	–	–	–
O=C(Cc1ccc(Cl)cc1)N/N=C/c1c[nH]c2ccccc12	14.1 µM	Active	inactive	Active	40%	–
O=C1C(O)=C/C(=N\c2ccccc2O)c2ccccc21	28.8 µM	inactive	inactive	–	–	72.8 µM
O=C(Nc1ccc(-c2cn3ccccc3n2)cc1)c1ccccc1[N+](=O)[O-]	20.9 µM	Active	inactive	–	–	6.1 µM
O=C(O)/C=C/C(=O)Nc1ccc(Nc2ccccc2)cc1	15.6 µM	Active	inactive	Active	40%	20.1 µM
O=C(NNC(=O)c1ccncc1)c1ccncc1	–	inactive	inactive	–	–	–
